Data on 23 compounds can be found in ChEMBL document CHEMBL1147575, “Novel inhibitors of fatty acid oxidation as potential metabolic modulators” (Bioorg Med Chem Lett, 2004).

One series is filed under the species Homo sapiens. Description: Amount of parent compound remaining after incubation with human liver microsomes for 30 min. It is filed as functional. The procedure, abridged:
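Human liver microsome (liver S-9) incubation for 30 min; read-out is percent of parent drug remaining.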

For series [1], the species on record is Rattus norvegicus. Description: Inhibition of 1-14C]palmitoyl-CoA oxidation in rat heart mitochondria. It is filed as functional. The procedure, abridged: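 Rat heart mitochondria; substrate 1-14[C]-palmitoyl-CoA, oxidation measured. Tested at 6 concentrations; IC50 from non-linear regression curve fit, mean of n=3. Run only for compounds giving ≥50% inhibition at 100 µM.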

Series [2] can be described thus: Oral bioavailability in rat after oral administration at 11.2 mg/kg dose. It is filed as ADME, organism-based. The conditions noted are these: in vivo. The procedure, abridged:
(§1)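 Rats dosed orally, single dose per compound (9.7–13 mg/kg). Preliminary PK: oral bioavailability (%F), AUC (ng·hr/mL) and t1/2 (h) derived; values are average of n=3.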

A short description of series [3]: AUC in rat after oral administration at 11.2 mg/kg dose. It is filed as ADME, organism-based. Details: dose 11.2 mg/kg, route oral. The conditions noted are these: plasma. The procedure, abridged: as §1
Series [4] is described as follows: Half life period in rat after oral administration at 11.2 mg/kg dose. The conditions noted are these: in vivo. Type of series: ADME, organism-based. Details: dose 11.2 mg/kg, route oral. The procedure, abridged: as §1
The species named for series [5] is Rattus norvegicus. Description: Inhibition of 1-14C]palmitoyl-CoA oxidation in rat heart mitochondria at 100 uM concentration. Type of series: functional. The procedure, abridged: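 Single-point screen at 100 µM: percent inhibition of 1-14[C]-palmitoyl-CoA oxidation in rat heart mitochondria. 95% confidence limits generally ±15% of the mean.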
Series [6] can be described thus: Oral bioavailability in rat after oral administration at 10.5 mg/kg dose. Type of series: ADME, organism-based. The following applies: in vivo. The procedure, abridged:
as §1

The nature of series [7]: AUC in rat after oral administration at 10.5 mg/kg dose. Type of series: ADME, organism-based. Details: dose 10.5 mg/kg, route oral. The following applies: plasma. The procedure, abridged: as §1
Series [8] in a line: Half life period in rat after oral administration at 10.5 mg/kg dose. Type of series: ADME, organism-based. Details: dose 10.5 mg/kg, route oral. The following applies: in vivo. The procedure, abridged: as §1
The nature of series [9]: Oral bioavailability in rat after oral administration at 9.7 mg/kg dose. Type of series: ADME, organism-based. The following applies: in vivo. The procedure, abridged:
as §1

The nature of series [10]: AUC in rat after oral administration at 9.7 mg/kg dose. It is filed as ADME, organism-based. Details: dose 9.7 mg/kg, route oral. The following applies: plasma. The procedure, abridged: as §1
Series [11] is described as follows: Half life period in rat after oral administration at 9.7 mg/kg dose. The conditions noted are these: in vivo. Details: dose 9.7 mg/kg, route oral. Type of series: ADME, organism-based. The procedure, abridged:
as §1

The nature of series [12]: Oral bioavailability in rat after oral administration at 13 mg/kg dose. The following applies: in vivo. Type of series: ADME, organism-based. The procedure, abridged: as §1
The nature of series [13]: Half life period in rat after oral administration at 13 mg/kg dose. Details: dose 13 mg/kg, route oral. The following applies: in vivo. It is filed as ADME, organism-based. The procedure, abridged: as §1
Series [14] is described as follows: Area under curve in rat after oral administration at 13 mg/kg dose. It is filed as ADME, organism-based. Details: dose 13 mg/kg, route oral. The conditions noted are these: in vivo. The procedure, abridged: as §1

With `Cc1nc2cc(OC[C@@H](O)CN3CCN(CC(=O)Nc4c(C)cccc4C)C[C@@H]3C)ccc2s1`, in the series filed under Homo sapiens, the Remaining is under 30%. Moreover, in the series listed under Rattus norvegicus [1], the IC50 (in general, the point on the concentration scale where inhibition reaches its midpoint) is 5 µM.
Regarding `Cc1nc2cc(OC[C@H](O)CN3C(C)CN(CC(=O)Nc4c(C)cccc4C)CC3C)ccc2s1` (some centres undefined), the bioavailability (as a rule, dose-corrected exposure relative to a reference, in per cent) in [2] amounted to 11%. In [3], the area under the curve (AUC) (commonly concentration integrated over time) is 128 ng·h/mL. The half-life – broadly, how long it takes for the measured level to halve – in series [4] was 3.5 h. Moreover, the Remaining in the series listed under Homo sapiens was 21%. This compound displayed an IC50 in the series filed under Rattus norvegicus [1] of 0.07 µM.
On to `Cc1nc2cc(OC[C@H](O)CN3CCN(CC(=O)Nc4c(C)cccc4C)CC3)ccc2s1`, for which, in the series filed under Homo sapiens, the Remaining was under 27%. Besides, in the series listed under Rattus norvegicus [1], the IC50 amounted to 4 µM.
On to `Cc1nc2cc(OCC(O)CN3CCN(CC(=O)Nc4c(C)cccc4C)CC3(C)C)ccc2s1` (centres undefined), for which the Remaining in the series filed under Homo sapiens is under 10%. Moreover, half-maximal inhibition in the series listed under Rattus norvegicus [1] (IC50) was put at 0.45 µM.
Regarding `Cc1nc2cc(OC[C@@H](O)CN3CCN(CC(=O)Nc4c(C)cccc4C)C[C@H]3C)ccc2s1`, in the series listed under Homo sapiens, the Remaining is under 10%. In the series listed under Rattus norvegicus [1], this compound had an IC50 of 10 µM.
Turning to `Cc1nc2cc(OC[C@H](O)CN3CC(C)N(CC(=O)Nc4c(C)cccc4C)CC3C)ccc2s1` (some centres undefined), in the series filed under Homo sapiens, the Remaining is under 10%. Besides, the half-inhibitory concentration (IC50) in the series listed under Rattus norvegicus [1] is 0.023 µM.
Take `CCc1nc2cc(OCC(O)CN3CCN(CC(=O)Nc4c(C)cccc4C)CC3)ccc2s1` (centres undefined): in the series listed under Homo sapiens, the Remaining stood at 29%. For the same compound, the IC50 in the series filed under Rattus norvegicus [1] was 13 µM. In addition, in the series filed under Rattus norvegicus [5], the inhibition (in general, the relative decrease from the control value, in per cent) came to 75%.
Consider `Cc1nc2cc(OC[C@@H](O)CN3CCN(CC(=O)Nc4c(C)cccc4C)CC3)ccc2s1`, for which the Remaining in the series listed under Homo sapiens was found to be 35%. Also, in the series filed under Rattus norvegicus [5], the inhibition was 47%.
In the series filed under Rattus norvegicus [5], `Cc1nc2cc(OCC(O)CN3CCN(CC(=O)Nc4c(C)cccc4C)CC3)ccc2o1` (centres undefined) displayed an inhibition of 34%.
In the case of `Cc1cccc(C)c1NC(=O)CN1CCN(CC(O)COc2ccc3ncsc3c2)CC1` (centres undefined), the inhibition in the series listed under Rattus norvegicus [5] was found to be 3%.
For `Cc1nc2cc(OC[C@H](O)CN3CCN(CC(=O)Nc4c(C)cccc4C)C[C@H]3C)ccc2s1`, the Remaining in the series filed under Homo sapiens was under 10%. This compound also returned a half-inhibitory concentration (IC50) in the series filed under Rattus norvegicus [1] of 2 µM.
Regarding `Cc1nc2cc(OC[C@H](O)CN3CCN(CC(=O)Nc4c(C)cccc4C)CC3(C)C)ccc2s1`, the bioavailability in series [6] came to 13%. For the same compound, the exposure (AUC) in series [7] amounted to 265 ng·h/mL. The Remaining in the series listed under Homo sapiens was under 10%. For the same compound, in the series listed under Rattus norvegicus [1], the half-maximal inhibitory concentration (IC50) is 0.11 µM. The compound further gave a half-life in series [8] of 4.2 h.
For `Cc1cccc(C)c1NC(=O)CN1CCN(CC(O)COc2ccc3oc(-c4ccc(C(F)(F)F)cc4)nc3c2)CC1` (centres undefined), the Remaining in the series filed under Homo sapiens was determined as 40%. Moreover, half-maximal inhibition in the series listed under Rattus norvegicus [1] (IC50) was put at 8 µM. This compound also came in with an inhibition in the series filed under Rattus norvegicus [5] of 89%.
`Cc1nc2cc(OC[C@H](O)CN3CCN(CC(=O)Nc4c(C)cccc4C)C[C@@H]3C)ccc2s1` had a bioavailability in series [9] of 5%. Also, the AUC in series [10] worked out at 278 ng·h/mL. The half-life in [11] was 6.2 h. Further, the Remaining in the series listed under Homo sapiens is under 10%. This compound also gave an IC50 in the series listed under Rattus norvegicus [1] of 0.2 µM.
On to `Cc1nc2cc(OC[C@H](O)CN3CC4CC3CN4CC(=O)Nc3c(C)cccc3C)ccc2s1` (some centres undefined), for which, in the series listed under Rattus norvegicus [5], the inhibition turned out to be 40%.
Take `CCCc1nc2cc(OCC(O)CN3CCN(CC(=O)Nc4c(C)cccc4C)CC3)ccc2s1` (centres undefined): in the series filed under Homo sapiens, the Remaining was 15%. In addition, half-maximal inhibition in the series filed under Rattus norvegicus [1] (IC50) required 20 µM. The inhibition in the series listed under Rattus norvegicus [5] came out at 70%.
`Cc1nc2ccc(OCC(O)CN3CCN(CC(=O)Nc4c(C)cccc4C)CC3)cc2s1` (centres undefined) came in with an inhibition in the series listed under Rattus norvegicus [5] of 3%.
On to `Cc1nc2cc(OC[C@@H](O)CN3C(C)CN(CC(=O)Nc4c(C)cccc4C)CC3C)ccc2s1` (some centres undefined), for which, in the series filed under Homo sapiens, the Remaining is under 30%. Also, the IC50 in the series listed under Rattus norvegicus [1] came out at 2.5 µM.
As to `Cc1nc2cc(OCCCN3CCN(CC(=O)Nc4c(C)cccc4C)CC3)ccc2s1`, the Remaining in the series filed under Homo sapiens is under 30%. For the same compound, the inhibition in the series listed under Rattus norvegicus [5] amounted to 38%.
In series [12], `Cc1nc2cc(OCC(O)CN3CCN(CC(=O)Nc4c(C)cccc4C)CC3)ccc2s1` (centres undefined) gave a bioavailability of 45%. In series [13], this compound had a half-life of 3 h. In addition, the Remaining in the series filed under Homo sapiens stood at 50%. Besides, the IC50 in the series filed under Rattus norvegicus [1] is 10 µM. In addition, the inhibition in the series filed under Rattus norvegicus [5] is 88%. In series [14], the exposure (AUC) amounted to 1260 ng·h/mL.
As to `Cc1cccc(C)c1NC(=O)CN1CCN(CC(O)COc2ccc3oc(-c4ccccc4)nc3c2)CC1` (centres undefined), the Remaining in the series listed under Homo sapiens turned out to be 15%. In the series listed under Rattus norvegicus [1], this compound registered an IC50 of 23 µM. The inhibition in the series listed under Rattus norvegicus [5] worked out at 70%.
In the case of `Cc1nc2cc(OC[C@H](O)CN3C[C@@H]4C[C@H]3CN4CC(=O)Nc3c(C)cccc3C)ccc2s1`, the inhibition in the series listed under Rattus norvegicus [5] turned out to be 26%.
For the compound `Cc1cccc(C)c1NC(=O)CN1CCN(CC(O)COc2ccc3oc(-c4cccc(C(F)(F)F)c4)nc3c2)CC1` (centres undefined), the Remaining in the series listed under Homo sapiens stood at 6%. This compound displayed an IC50 in the series filed under Rattus norvegicus [1] of 13 µM. Also, in the series listed under Rattus norvegicus [5], the inhibition came out at 82%.
